Reference: ChEMBL document CHEMBL3085708, “Identification and profiling of 3,5-dimethyl-isoxazole-4-carboxylic acid [2-methyl-4-((2S,3'S)-2-methyl-[1,3']bipyrrolidinyl-1'-yl)phenyl] amide as histamine H(3) receptor antagonist for the treatment of depression” (Bioorg Med Chem Lett, 2013)

What was measured:
[1] = test system: Mus musculus; assay: Toxicity in mouse assessed as appearance of tremor at 100 mg/kg, po; format: organism-based; parameters: dose 100 mg/kg, route oral; settings: in vivo
Outline: (§1)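 Acute oral group toxicity in mice: behavioural side effects scored (social interaction, motility, preconvulsant signs, convulsions, tremor) after single po doses of 30 and 100 mg/kg.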

[2] = test system: Mus musculus; assay: Toxicity in mouse assessed as effect on preconvulsion at 30 mg/kg, po; format: organism-based; parameters: dose 30 mg/kg, route oral; settings: in vivo; outline: as §1
[3] = Oral bioavailability in Sprague-Dawley rat at 10 mg/kg; format: ADME, organism-based; settings: in vivo
Outline: (§2)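 Male Sprague-Dawley rats dosed 2 mg/kg iv in saline (0.5 mg/mL) and 10 mg/kg po in 0.5% MC/0.2% Tween80 (1.0 mg/mL); plasma and brain concentrations followed.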

[4] = AUC (0 to infinity) in Sprague-Dawley rat brain at 10 mg/kg, po; format: ADME, organism-based; parameters: time infinity, dose 10 mg/kg, route oral
Outline: (§3)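 Single-dose PK; male OF1 mice and male Sprague-Dawley rats, 2 mg/kg iv and 10 mg/kg po. Mouse vehicles: iv 50% 1-methyl-2-pyrrolidinone in saline (1.0 mg/mL); po 5% DMSO/0.5% MC/0.2% Tween80 (1.0 mg/mL). Rat vehicles: iv saline (0.5 mg/mL); po 0.5% MC/0.2% Tween80 (1.0 mg/mL). Plasma and brain exposure read as AUC0-∞ and t1/2.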

[5] = AUC (0 to infinity) in Sprague-Dawley rat plasma at 10 mg/kg, po; format: ADME, organism-based; parameters: time infinity, dose 10 mg/kg, route oral; outline: as §3
[6] = Volume of distribution in Sprague-Dawley rat at 2 mg/kg, iv; format: ADME, organism-based; parameters: dose 2 mg/kg, route intravenous; settings: in vivo; outline: as §2
[7] = test system: Rattus norvegicus; assay: Plasma clearance in Sprague-Dawley rat at 2 mg/kg, iv; format: ADME, organism-based; parameters: dose 2 mg/kg, route intravenous; settings: in vivo; outline: as §2
[8] = AUC (0 to infinity) in Sprague-Dawley rat plasma at 2 mg/kg, iv; format: ADME, organism-based; parameters: time infinity, dose 2 mg/kg, route intravenous; outline: as §3
[9] = Oral bioavailability in OF1 mouse at 10 mg/kg; format: ADME, organism-based; settings: in vivo
Outline: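 Male OF1 mice given 2 mg/kg iv (50% 1-methyl-2-pyrrolidinone in saline, 1.0 mg/mL) and 10 mg/kg po (5% DMSO/0.5% MC/0.2% Tween80, 1.0 mg/mL); plasma and brain exposure measured; B/P ratio from iv AUC.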

[10] = Elimination half life in OF1 mouse brain at 10 mg/kg, po; format: ADME, organism-based; parameters: dose 10 mg/kg, route oral; settings: read-out: beta t1/2 (converted); outline: as §3
[11] = Cmax in OF1 mouse plasma at 10 mg/kg, po; format: ADME, organism-based; parameters: dose 10 mg/kg, route oral
Outline: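 Oral PK at 10 mg/kg po in male OF1 mice (vehicle 5% DMSO/0.5% MC/0.2% Tween80, 1.0 mg/mL) and male Sprague-Dawley rats (vehicle 0.5% MC/0.2% Tween80, 1.0 mg/mL). Cmax and tmax taken from plasma and brain concentration–time profiles.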

[12] = Elimination half life in OF1 mouse brain at 2 mg/kg, iv; format: ADME, organism-based; parameters: dose 2 mg/kg, route intravenous; settings: read-out: beta t1/2 (converted); outline: as §3
[13] = Elimination half life in OF1 mouse plasma at 2 mg/kg, iv; format: ADME, organism-based; parameters: dose 2 mg/kg, route intravenous; settings: read-out: beta t1/2 (converted); outline: as §3
[14] = AUC (0 to infinity) in OF1 mouse plasma at 2 mg/kg, iv; format: ADME, organism-based; parameters: time infinity, dose 2 mg/kg, route intravenous; outline: as §3
[15] = target: Cytochrome P450 2C9 (Homo sapiens, UniProt P11712); assay: Inhibition of CYP2C9 (unknown origin) after 4 hrs; format: ADME
Chain of Cytochrome P450 2C9 (P11712 whole entry): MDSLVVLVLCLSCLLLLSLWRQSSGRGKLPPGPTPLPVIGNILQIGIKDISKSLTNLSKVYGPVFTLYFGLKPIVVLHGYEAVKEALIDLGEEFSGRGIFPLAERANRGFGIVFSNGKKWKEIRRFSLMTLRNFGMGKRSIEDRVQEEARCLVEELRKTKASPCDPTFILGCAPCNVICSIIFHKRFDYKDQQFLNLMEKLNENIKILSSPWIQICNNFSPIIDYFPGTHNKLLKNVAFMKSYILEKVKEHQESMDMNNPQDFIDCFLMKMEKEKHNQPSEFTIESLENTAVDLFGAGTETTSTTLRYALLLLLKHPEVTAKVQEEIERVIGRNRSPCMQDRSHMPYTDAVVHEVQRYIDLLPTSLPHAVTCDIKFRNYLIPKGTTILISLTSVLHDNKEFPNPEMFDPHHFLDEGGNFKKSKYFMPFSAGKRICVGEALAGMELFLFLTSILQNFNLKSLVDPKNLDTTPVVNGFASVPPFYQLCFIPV

[16] = Inhibition of cytochrome P450 (unknown origin) by mechanism-based assay; format: ADME; settings: human
[17] = test system: Hepatocyte; assay: Intrinsic clearance in human hepatocytes measured per 10^6 cells; format: ADME, cell-based
Outline: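 Intrinsic clearance in human hepatocytes, expressed as mL h−1 per 10^6 hepatocytes, n = 4.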

[18] = Drug metabolism in macaque plasma at 100 ng/ml after 4 hrs; format: ADME, cell-free; settings: macaca, read-out: Drug metabolism
Outline: (§4)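 Compound spiked into blank plasma of human, mouse, rat, rabbit, macaque and dog at 100 ng/ml, then incubated in a 37 °C water bath for up to 4 h; percent metabolized reported.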

[19] = Drug metabolism in rabbit plasma at 100 ng/ml after 4 hrs; format: ADME, cell-free, Oryctolagus cuniculus; settings: read-out: Drug metabolism; outline: as §4
[20] = Drug metabolism in rat liver microsomes; format: ADME; settings: read-out: Drug metabolism
[21] = Drug metabolism in mouse liver microsomes; format: ADME, Microsome; settings: read-out: Drug metabolism
[22] = species on record: Homo sapiens; assay: Inhibition of sigma-2 receptor (unknown origin) at 10 uM relative to control
[23] = target: T1, Voltage-gated inwardly rectifying potassium channel KCNH2 (Canis lupus familiaris, UniProt Q9TSZ3); assay: Inhibition of canine ERG current transfected in CHO cells by patch clamp assay; format: cell-based
T1 sequence (Q9TSZ3 whole entry): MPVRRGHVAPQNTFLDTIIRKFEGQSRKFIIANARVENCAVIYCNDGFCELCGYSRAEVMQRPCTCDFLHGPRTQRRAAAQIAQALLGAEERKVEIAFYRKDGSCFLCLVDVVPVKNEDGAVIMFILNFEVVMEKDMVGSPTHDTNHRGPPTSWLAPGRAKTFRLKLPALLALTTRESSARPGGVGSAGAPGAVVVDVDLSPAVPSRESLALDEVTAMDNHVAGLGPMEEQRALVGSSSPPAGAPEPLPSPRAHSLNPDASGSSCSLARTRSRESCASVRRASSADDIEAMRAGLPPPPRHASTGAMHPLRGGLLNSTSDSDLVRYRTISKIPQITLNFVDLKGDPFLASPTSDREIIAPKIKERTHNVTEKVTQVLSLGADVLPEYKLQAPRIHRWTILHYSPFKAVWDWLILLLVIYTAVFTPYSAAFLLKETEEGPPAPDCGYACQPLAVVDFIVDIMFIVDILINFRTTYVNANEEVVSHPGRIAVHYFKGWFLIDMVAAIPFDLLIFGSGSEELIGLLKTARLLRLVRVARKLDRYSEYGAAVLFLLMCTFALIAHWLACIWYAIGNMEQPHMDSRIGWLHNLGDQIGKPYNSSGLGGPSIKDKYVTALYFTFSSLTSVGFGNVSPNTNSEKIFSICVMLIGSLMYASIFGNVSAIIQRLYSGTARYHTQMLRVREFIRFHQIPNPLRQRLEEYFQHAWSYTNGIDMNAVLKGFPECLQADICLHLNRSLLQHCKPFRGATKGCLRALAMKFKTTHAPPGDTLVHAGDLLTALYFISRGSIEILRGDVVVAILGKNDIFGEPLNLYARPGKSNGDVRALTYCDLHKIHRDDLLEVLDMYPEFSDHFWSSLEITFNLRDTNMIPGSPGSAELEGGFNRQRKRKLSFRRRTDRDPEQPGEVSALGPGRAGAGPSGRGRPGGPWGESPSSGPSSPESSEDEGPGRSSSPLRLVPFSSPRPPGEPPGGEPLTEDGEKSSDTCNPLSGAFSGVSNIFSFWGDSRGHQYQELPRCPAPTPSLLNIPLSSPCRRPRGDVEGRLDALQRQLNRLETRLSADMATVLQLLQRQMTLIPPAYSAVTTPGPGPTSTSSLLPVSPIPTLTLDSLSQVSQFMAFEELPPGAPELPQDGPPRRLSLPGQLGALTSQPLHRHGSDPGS
Outline: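 Whole-cell patch clamp on CHO cells stably transfected with the canine ERG gene; cERG current IC50 from n = 4.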

[24] = target: Histamine H3 receptor (Rattus norvegicus, UniProt Q9QYN8); assay: Displacement of [3H]-methylhistamine from rat histamine H3 receptor (445 amino acid residues) transfected in human 293 cells after 1 hr by scintillation counting analysis; format: cell-based
Chain of Histamine H3 receptor (Q9QYN8 whole entry): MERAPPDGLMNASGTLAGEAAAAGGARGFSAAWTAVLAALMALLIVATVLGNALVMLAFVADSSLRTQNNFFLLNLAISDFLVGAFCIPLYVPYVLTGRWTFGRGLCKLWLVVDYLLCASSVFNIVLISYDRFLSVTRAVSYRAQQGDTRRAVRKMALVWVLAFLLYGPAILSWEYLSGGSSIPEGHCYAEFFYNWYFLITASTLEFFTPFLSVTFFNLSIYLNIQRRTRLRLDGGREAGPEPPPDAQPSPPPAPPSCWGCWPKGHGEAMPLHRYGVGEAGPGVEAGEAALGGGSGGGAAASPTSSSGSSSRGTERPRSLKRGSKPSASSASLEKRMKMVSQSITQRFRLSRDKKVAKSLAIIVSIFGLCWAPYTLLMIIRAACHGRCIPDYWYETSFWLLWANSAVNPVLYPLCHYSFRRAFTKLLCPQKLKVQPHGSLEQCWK

[25] = Dissociation constant, pKa of the compound; format: physicochemical

For `Cc1cc(N2CC[C@H](N3CCC[C@@H]3C)C2)ccc1NC(=O)c1c(C)noc1C`, the Activity [1] was “Toxic”, the Activity [2] was “Non-toxic” and the bioavailability [3] was 56%. The AUC(0-inf) [4] was 3400 ng·h/mL, the AUC(0-inf) [5] was 3150 ng·h/mL and the Vd [6] was 2.8 L/kg. It also gave a clearance [7] of 30 mL/min/kg, an AUC(0-inf) [8] of 1100 ng·h/mL and a bioavailability [9] of 57%. It also gave a half-life [10] of 282 min, a Cmax [11] of 1680 ng/mL and a half-life [12] of 55.8 min. It also gave a half-life [13] of 39 min, an AUC(0-inf) [14] of 670 ng·h/mL and an IC50 [15] of over 100 µM. The “inhibition (INH)” value [16] was “Not Active”, the CLH [17] was 0.04 mL/h and the metabolised at 4 h, 100 ng/ml [18] was under 5%. It also gave a metabolised at 4 h, 100 ng/ml [19] of under 5%, a metabolised [20] of under 5% and a metabolised [21] of under 5%. For the same compound, the inhibition [22] was 73%, the IC50 [23] was 44 µM and the Ki [24] was 0.0009 µM. It also gave a pKa [25] of 10.1.
